According to ChEMBL document CHEMBL4480426, “Novel multi-target directed ligands based on annelated xanthine scaffold with aromatic substituents acting on adenosine receptor and monoamine oxidase B. Synthesis, in vitro and in silico studies” (Bioorg Med Chem, 2019):

How the values were obtained:
[1] = target: T1, Amine oxidase [flavin-containing] A (Homo sapiens, UniProt P21397); assay: Inhibition of recombinant human MAOA expressed in baculovirus infected BTI insect cells using p-tyramine as substrate preincubated for 30 mins followed by substrate addition and measured over 45 mins by horseradish peroxidase-Amplex Red-coupled fluorometric assay
T1 sequence (P21397 whole entry): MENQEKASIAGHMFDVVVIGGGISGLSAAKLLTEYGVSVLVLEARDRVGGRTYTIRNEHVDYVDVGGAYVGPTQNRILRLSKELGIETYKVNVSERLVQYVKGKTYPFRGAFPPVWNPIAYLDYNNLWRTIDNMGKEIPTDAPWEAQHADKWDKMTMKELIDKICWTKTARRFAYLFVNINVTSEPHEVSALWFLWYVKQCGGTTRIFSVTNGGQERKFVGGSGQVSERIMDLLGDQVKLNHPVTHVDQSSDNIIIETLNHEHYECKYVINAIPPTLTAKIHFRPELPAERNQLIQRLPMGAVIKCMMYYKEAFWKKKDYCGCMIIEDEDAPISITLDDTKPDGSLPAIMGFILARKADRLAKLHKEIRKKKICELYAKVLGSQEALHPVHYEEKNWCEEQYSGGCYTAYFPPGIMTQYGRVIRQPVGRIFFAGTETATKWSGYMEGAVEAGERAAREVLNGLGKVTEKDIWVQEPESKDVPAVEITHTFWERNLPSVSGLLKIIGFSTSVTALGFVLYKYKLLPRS
Procedure, shortened: (§1)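 Human recombinant MAO-A or MAO-B enzyme. Activity detected fluorometrically with the Amplex Red monoamine oxidase assay.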

[2] = target: T2, Adenosine receptor A3 (Homo sapiens, UniProt P0DMS8); assay: Displacement of [3H]PSB11 from recombinant human adenosine A3 receptor expressed in CHO cells; format: cell-based
T2 sequence (P0DMS8 whole entry): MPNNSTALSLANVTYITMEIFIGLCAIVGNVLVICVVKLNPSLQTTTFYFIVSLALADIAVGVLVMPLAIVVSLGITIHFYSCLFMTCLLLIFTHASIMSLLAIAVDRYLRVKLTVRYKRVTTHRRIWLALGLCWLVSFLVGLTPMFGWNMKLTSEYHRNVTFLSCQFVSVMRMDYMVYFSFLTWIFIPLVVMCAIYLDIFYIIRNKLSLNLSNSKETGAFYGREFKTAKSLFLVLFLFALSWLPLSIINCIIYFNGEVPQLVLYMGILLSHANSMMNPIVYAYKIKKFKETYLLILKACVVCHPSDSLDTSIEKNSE

[3] = target: T1, Amine oxidase [flavin-containing] A; assay: Inhibition of recombinant human MAOA expressed in baculovirus infected BTI insect cells at 1 to 100 uM using p-tyramine as substrate preincubated for 30 mins followed by substrate addition and measured over 45 mins by horseradish peroxidase-Amplex Red-coupled fluorometric assay relative to control; settings: 0.75 h; procedure, shortened: as §1

## Cn1c(=O)c2c(nc3n2CCCCN3Cc2ccc(Cl)c(Cl)c2)n(C)c1=O
[1]
  IC50: > 1 µM
[2]
  Ki: > 1 µM
[3]
  inhibition (INH): 5%
